Sampled rows, rich in hits. Any-hit rate of the full collection: about 4.5%.
MrgX1 antagonist = antagonists of human MrgX1 receptor, primary screen, HEK293 cells, Fluo-4 calcium flux; actives 1.3% (n = 310,000); Mas-related G-protein coupled receptor member X1 (Homo sapiens), Q96LB2; AID 588676, 2011; B-score at 10 µM; BAM8-22 antagonism; stronger effect = lower value;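 active means calcium-response B-score plate-corrected more than 3 library SD below zero, starting fluorescence within 5 deviations, no agonist response on first addition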;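 further: peak minus trough fluorescence over baseline after final BAM8-22 challenge near maximal dose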
RGS4 inh = RGS4 inhibitors, primary screen, cell-based, HEK293 M3R inducible RGS4, calcium flux | B-score at 10 µM | actives 0.45% (n = 310,000) | Fluo-4 calcium flux; stronger effect = higher value; triggered by carbachol at its EC20 | Regulator of G-protein signaling 4 (Homo sapiens), P49798 | AID 463165, 2010;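 active means B-score, a plate-corrected calcium signal, over three deviations above library mean, with baseline fluorescence within five deviations of library mean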;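 further: RGS4 expression induced by doxycycline in cells with stable M3 receptor; B-score is computed from the integrated fluorescence ratio over baseline after carbachol; higher B-score means a larger calcium signal and so more RGS4 inhibition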
Target sequence (P49798 whole entry, looked up): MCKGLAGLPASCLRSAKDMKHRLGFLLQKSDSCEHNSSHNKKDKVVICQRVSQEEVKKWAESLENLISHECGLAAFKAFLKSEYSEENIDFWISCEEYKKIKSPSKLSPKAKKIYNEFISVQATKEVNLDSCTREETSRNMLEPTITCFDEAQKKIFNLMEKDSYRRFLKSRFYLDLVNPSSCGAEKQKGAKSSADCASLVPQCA
PHOSPHO1 block = PubChem AID 1565 | Phosphoethanolamine/phosphocholine phosphatase (Homo sapiens), Q8TCT1 | recombinant PHOSPHO1, absorbance phosphatase assay | inhibition, % at 13.3 µM | actives 1.1% (n = 290,000); in the data active means inhibition above about 60%
Target sequence (Q8TCT1 whole entry, looked up): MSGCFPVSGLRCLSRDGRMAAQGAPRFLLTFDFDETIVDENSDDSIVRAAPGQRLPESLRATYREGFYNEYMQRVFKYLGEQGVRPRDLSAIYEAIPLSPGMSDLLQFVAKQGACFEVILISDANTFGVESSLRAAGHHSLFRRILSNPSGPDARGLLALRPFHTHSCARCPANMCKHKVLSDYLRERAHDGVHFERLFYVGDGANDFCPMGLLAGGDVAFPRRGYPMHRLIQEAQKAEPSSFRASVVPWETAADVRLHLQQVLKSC
MrgX1 ag = agonists of human MrgX1 receptor, primary screen, HEK293 cells, Fluo-4 calcium flux. Mas-related G-protein coupled receptor member X1 (Homo sapiens), Q96LB2. Fluo-4 calcium fluorescence, agonist mode; stronger effect = higher value. B-score at 10 µM. actives 0.44% (n = 310,000);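 active means calcium response B-score plate-corrected fluorescence ratio at least 3 library SD, with starting fluorescence B-score inside 5 SD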
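System – MrgX1-expressing HEK293 cells · Incubation – cells plated overnight, dye loaded 0.5 h 37 °C, 0.5 h room temperature · Technique – kinetic Fluo-4 NW fluorescence of intracellular calcium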
MrgX1 allo act = positive allosteric modulators of MrgX1, primary screen, HEK293 cells, Fluo-4 calcium flux. Mas-related G-protein coupled receptor member X1 (Homo sapiens), Q96LB2. FDSS; stronger effect = higher value. B-score at 10 µM. actives 0.63% (n = 310,000). AID 588675, 2011;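 active means plate-corrected calcium response at least 3 library SD above typical, normal starting fluorescence, not activating the receptor alone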;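 further: compound read alongside a low EC10 to EC30 dose of BAM8-22 agonist; peak minus trough fluorescence over baseline measured at the second addition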
RGS4 pot = RGS4 potentiators or activators, primary screen, cell-based, HEK293 M3R inducible RGS4, calcium flux. carbachol calcium flux Fluo4; stronger effect = lower value. B-score at 10 µM. actives 0.92% (n = 310,000);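 active means B-score of the integrated calcium signal more than 4 SD below the library mean, with starting fluorescence not abnormally high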;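 further: negative B-score means reduced calcium response which marks RGS4 activation or potentiation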
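Detection: kinetic calcium fluorescence imaging with Fluo4-AM dye, 2 µM / Material: HEK293 cells with stable M3R and inducible RGS4 / Schedule: recording 10 s baseline at 1 Hz, 100 s post-agonist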
RGS4 block valid = enhanced carbachol calcium response, M3R/RGS4 cells, RGS4 inhibitor project, cell-based, validation screen, HEK293 M3R/RGS4, calcium flux. calcium response, % at 10 µM. shares compounds with RGS4 inh. AID 492999, 2010. actives 65% (n = 1,700). carbachol calcium Fluo-4 fluorescence; carbachol added at its EC20; 0 = buffer wells, 100 = carbachol control;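 active means duplicate-averaged calcium response above the buffer-only control mean plus 5 SD of those controls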;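 further: integrated fluorescence ratio F max minus min over baseline F0; higher response in RGS4-induced cells means RGS4 inhibition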
RGS4 uninduced = carbachol calcium response in non-induced M3R cells, confirmation, counter-screen for RGS4 inhibitor project, cell-based, HEK293 M3R. shares compounds with RGS4 inh. carbachol calcium Fluo-4; submaximal (EC20) carbachol stimulus; buffer wells 0%, carbachol control wells 100%. activity (percent), % at 10 µM. actives 20% (n = 1,900); call rule not given here;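 further: RGS4 induction absent so cells express M3R without RGS4; higher means more calcium signal and flags a non-specific hit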
M3R basal Ca ctr = second RGS4 inhibitor counter-screen in uninduced cells lacking carbachol; HEK293 M3R/RGS4 non-induced, Fluo-4 calcium, no carbachol; normalised: buffer wells 0%, carbachol wells 100%; actives 22% (n = 1,900); calcium response (agonist-mode artifact), % at 10 µM; shares compounds with RGS4 inh; AID 493001;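 active means duplicate-averaged calcium rise in uninduced cells above buffer wells' mean plus 5 SD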
* = called active by the depositor.

CCc1ccc2c(CN3CCC(C(=O)OC)CC3)cc(=O)oc2c1 was read as MrgX1 antagonist inactive, RGS4 inh 7.2*, PHOSPHO1 block 18, MrgX1 ag inactive, MrgX1 allo act inactive, RGS4 pot inactive, RGS4 block valid 13%*, RGS4 uninduced inactive and M3R basal Ca ctr inactive.
`Oc1c(-c2cc(-c3ccco3)[nH]n2)ccc2ccccc12` gave MrgX1 antagonist inactive, RGS4 inh 12*, PHOSPHO1 block -2, MrgX1 ag inactive, MrgX1 allo act inactive, RGS4 pot inactive, RGS4 block valid 30%*, RGS4 uninduced 31%* and M3R basal Ca ctr inactive.
COc1ccc(CNC(=O)CCNS(=O)(=O)c2ccc(C)cc2)cc1 was read as MrgX1 antagonist inactive, RGS4 inh inactive, PHOSPHO1 block 7, MrgX1 ag inactive, MrgX1 allo act inactive, RGS4 pot inactive, RGS4 block valid inactive, RGS4 uninduced inactive and M3R basal Ca ctr inactive.
For COc1ccc(/C=N/n2cc(-c3ccc(OC)cc3)nc2N)cc1 the results were MrgX1 antagonist inactive, RGS4 inh 37*, PHOSPHO1 block 10, MrgX1 ag inactive, MrgX1 allo act inactive, RGS4 pot inactive, RGS4 block valid 24%*, RGS4 uninduced inactive and M3R basal Ca ctr inactive.
Screening Cc1c(C#N)c(O)n(CCO)c(=O)c1N=Nc1ccc2c(c1)COC2=O returned MrgX1 antagonist inactive, RGS4 inh 5.2*, PHOSPHO1 block 18, MrgX1 ag inactive, MrgX1 allo act inactive, RGS4 pot inactive, RGS4 block valid inactive, RGS4 uninduced inactive and M3R basal Ca ctr 18%*.
`Cc1noc(C)c1N=Nc1ccc(Br)cc1C(=O)O` gave MrgX1 antagonist inactive, RGS4 inh inactive, PHOSPHO1 block -7, MrgX1 ag inactive, MrgX1 allo act inactive and RGS4 pot inactive.
For O=C(CC1C(=O)NCCN1C(=O)Nc1ccccc1)Nc1cccc(Cl)c1 (stereo not drawn) the results were MrgX1 antagonist inactive, RGS4 inh inactive, PHOSPHO1 block 28, MrgX1 ag inactive, MrgX1 allo act inactive, RGS4 pot inactive, RGS4 block valid inactive, RGS4 uninduced inactive and M3R basal Ca ctr inactive.
Screening Cc1ccccc1NCC(=O)N/N=C/c1c(C)c(C(=O)c2ccc(Cl)cc2)n2ccccc12 returned MrgX1 antagonist inactive, RGS4 inh inactive, PHOSPHO1 block -5, MrgX1 ag inactive, MrgX1 allo act inactive, RGS4 pot inactive, RGS4 block valid inactive, RGS4 uninduced inactive and M3R basal Ca ctr 31%*.
For CCOC(=O)[C@@H]1[C@H]2COc3ccccc3[C@H]2N2C(=O)N(c3ccc(Cl)cc3)C(=O)[C@@]12C the results were MrgX1 antagonist inactive, RGS4 inh 6*, PHOSPHO1 block 4, MrgX1 ag inactive, MrgX1 allo act inactive, RGS4 pot inactive, RGS4 block valid 16%*, RGS4 uninduced inactive and M3R basal Ca ctr inactive.
Screening COc1ccc(NC(=O)c2ccc(S(=O)(=O)N3CCOCC3)o2)cc1 returned MrgX1 antagonist inactive, RGS4 inh inactive, PHOSPHO1 block 38, MrgX1 ag inactive, MrgX1 allo act inactive and RGS4 pot inactive.
For NC(=O)N/N=C/c1c(Sc2nnnn2-c2ccccc2)nc2ccccn2c1=O the results were MrgX1 antagonist inactive, RGS4 inh 12*, PHOSPHO1 block -8, MrgX1 ag inactive, MrgX1 allo act inactive, RGS4 pot inactive, RGS4 block valid 11%*, RGS4 uninduced inactive and M3R basal Ca ctr inactive.
`Oc1ccc(C[C@@H]2CNCCN2CCC23CC4CC(CC(C4)C2)C3)cc1` gave MrgX1 antagonist inactive, RGS4 inh inactive, MrgX1 ag inactive, MrgX1 allo act inactive, RGS4 pot inactive, RGS4 uninduced inactive and M3R basal Ca ctr 16%*.
For COc1ccccc1C(=O)N1CCNC(=O)C1CC(=O)Nc1cccc(C)c1 (stereo not drawn) the results were MrgX1 antagonist inactive, RGS4 inh 5.1*, PHOSPHO1 block 8, MrgX1 ag inactive, MrgX1 allo act inactive, RGS4 pot inactive, RGS4 block valid inactive, RGS4 uninduced inactive and M3R basal Ca ctr inactive.
O=C(/C=C/c1ccccc1)NC1CC2CCC1C2 (stereo not drawn) was read as MrgX1 antagonist inactive, RGS4 inh inactive, PHOSPHO1 block 4, MrgX1 ag inactive, MrgX1 allo act inactive and RGS4 pot inactive.
`CCN(CC)c1nc(Oc2ccc(=O)[nH]n2)nc(N2CCOCC2)n1` gave MrgX1 antagonist inactive, RGS4 inh inactive, PHOSPHO1 block -2, MrgX1 ag inactive, MrgX1 allo act inactive and RGS4 pot inactive.
For CCOc1ccccc1N1CCN(C(=O)c2ccncc2)CC1 the results were MrgX1 antagonist inactive, RGS4 inh inactive, PHOSPHO1 block 43, MrgX1 ag inactive, MrgX1 allo act inactive and RGS4 pot inactive.
For COc1ccc(C(=O)COC(=O)CCN2C(=O)[C@@H]3[C@H](C2=O)[C@@H]2C[C@H]3C(Br)C2Br)cc1 (stereo partly drawn) the results were MrgX1 antagonist inactive, RGS4 inh inactive, PHOSPHO1 block -1, MrgX1 ag inactive, MrgX1 allo act inactive and RGS4 pot inactive.
Screening Cn1ccs/c1=N\C(=O)Nc1cccc(C(F)(F)F)c1 returned MrgX1 antagonist inactive, RGS4 inh inactive, MrgX1 ag inactive, MrgX1 allo act inactive and RGS4 pot inactive.

From PubChem
